Shown is part of a subset that was picked to be rich in hits.
UCH37 DUB inh: inhibitors of human UCH37 deubiquitinase, primary screen, biochemical, Ub-AMC cleavage, fluorescence | 330,000 compounds, 0.33% hits | Ubiquitin carboxyl-terminal hydrolase isozyme L5 (Homo sapiens), Q9Y5K5 | inhibition, % (no concentration beside the values) | purified proteasome/UCH37;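 active = mean inhibition over replicate wells above about 20%, limit read from the data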;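 note: 0% = compound-free wells with enzyme and 100% = wells lacking proteasome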
Target sequence (Q9Y5K5 whole entry, looked up): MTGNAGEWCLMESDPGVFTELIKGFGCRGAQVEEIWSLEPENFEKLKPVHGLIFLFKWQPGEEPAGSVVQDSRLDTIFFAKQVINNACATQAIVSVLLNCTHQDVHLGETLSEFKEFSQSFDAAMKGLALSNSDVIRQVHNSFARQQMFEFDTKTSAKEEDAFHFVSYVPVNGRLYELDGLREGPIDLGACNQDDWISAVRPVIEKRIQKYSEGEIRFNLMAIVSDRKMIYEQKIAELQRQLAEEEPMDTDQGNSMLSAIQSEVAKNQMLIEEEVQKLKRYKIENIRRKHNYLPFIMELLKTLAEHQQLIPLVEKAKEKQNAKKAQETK
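Material: Human UCH37 enzyme supplied as purified proteasome complex | Schedule: 30 min compound-proteasome preincubation then 25 min substrate reaction, room temperature | Detection: AMC fluorescence from Ub-AMC cleavage, excitation 355 nm, emission 460 nm | Benchmarks: Wells without proteasome as full block, compound-free enzyme plus substrate as uninhibited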
UPR CHOP act: activators of apoptotic CHOP UPR arm, primary screen, cell-based, CHO-CHOP luciferase reporter, luminescence, uHTS. AID 449763, 2010. 330,000 compounds, 0.34% hits. UPR activation; percent of tunicamycin response over DMSO baseline. activation, % at 10 µM;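 active = at 10 µM dose, activation of 40% or more, normalized to positive control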;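 note: 100% = tunicamycin at 10 µg/mL and 0% = DMSO alone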
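measured by = luciferase luminescence | assay system = CHO-CHOP cells, stable luciferase reporter of PERK-eIF2a-CHOP signalling | amount = 500 reporter cells seeded per well | timing = 6 h compound exposure at 37 °C after overnight seeding | controls = positive tunicamycin 10 µg/mL, negative DMSO alone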
CHOP inhibitor: inhibitors of CHOP promoter induction, primary screen, cell-based, unfolded protein response, luciferase reporter | CHO-K1 CHOP-promoter luciferase, tunicamycin-induced, 15-18 h | inhibition, % at 10 µM | 220,000 compounds, 3.8% hits | AID 2732, 2010;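 active = compounds that reduced the stress-induced luciferase reporter signal by more than about 70% of percent inhibition, limit read from the data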;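 note: 0% = tunicamycin plus vehicle and 100% = wells without tunicamycin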
Fh CTSL1 inh: Fasciola hepatica cathepsin L1 inhibitors, primary screen, counter-screen for PFM18AAP inhibitor project, biochemical, QFRET, fluorogenic peptide substrate. recombinant F. hepatica cathepsin L1, Z-Leu-Arg-MCA fluorescence. inhibition, % at 5.96 µM. 300,000 compounds, 0.49% hits;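 active = inhibition above the mean of all tested compounds plus 3 SD, set per screening campaign, cut at about 17% in these data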;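 note: 0% = plate median of test compound wells and 100% = 1 µM Z-Phe-Ala-diazomethylketone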
XBP1 UPR activ: activators of adaptive XBP1 UPR arm, primary screen, cell-based, CHO-XBP1 luciferase reporter, luminescence, uHTS; AID 463104, 2010; activation, % at 20 µM; IRE1-XBP1 UPR activation; percent of tunicamycin response, DMSO as zero; 330,000 compounds, 0.33% hits;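 active = versus positive control, 20 µM dose yields 30% or more activation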;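 note: 100% = tunicamycin at 10 µg/mL and 0% = DMSO only wells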
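incubation = overnight seeding at 37 °C, 6 h compound treatment at 37 °C | assay system = CHO-XBP1 cells stably carrying IRE1-XBP1-driven luciferase reporter | input = 1000 cells per well | detection = luciferase luminescence | dosing = single point, 20 µM final compound, 1% DMSO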
Active calls of the source: *; x = not tested or not shown.

SMILES	UCH37 DUB inh	UPR CHOP act	CHOP inhibitor	Fh CTSL1 inh	XBP1 UPR activ
Cc1ccc(OCCn2cc(/C=C(\C#N)C(=O)NCC3CCCO3)c3ccccc32)cc1C (configuration not stated)	-1	-2	37	1	-2
O=c1[nH]c(=S)n(CCC2=CCCCC2)c(O)c1/C=N/Nc1ccccc1	1	1	73*	-2	-4
Cc1cccc(OP(=O)(Oc2ccccc2)OC(c2ccccc2)C(F)(F)F)c1 (configuration not stated)	4	1	76*	1	-4
CC(C)[C@H]1C(=O)O[C@H](C(C)C)C(=O)N(C)[C@@H](C(C)C)C(=O)O[C@H](C(C)C)C(=O)N(C)[C@@H](C(C)C)C(=O)O[C@H](C(C)C)C(=O)N1C	6	23	93*	9	5
CC(=O)c1cn(Cc2ccccc2C#N)c2ccccc12	-1	1	52	-2	-1
CN1CCN(c2ccc([N+](=O)[O-])c(NN=C3CN4CCC3CC4)c2)CC1	8	x	x	x	x
COc1ccc(N2C(=O)NC(=O)/C(=C\c3cn(CC(=O)N4CCOCC4)c4ccccc34)C2=O)c(OC)c1	5	1	x	-1	-4
CCn1c(O)c(N=Nc2ccc(S(=O)(=O)N3CCOCC3)cc2)c(=O)n(CC)c1=S	5	29	73*	3	-7
COC(=O)C1=C(c2ccc(OC(F)(F)F)cc2)C[C@@H]2CC[C@H]1N2C(=O)NCCNC(C)=O	0	-2	x	x	-3
Cn1cc([C@@H]2C[C@H]3CN(Cc4cccc(Cl)c4)C(=O)[C@]34CCCN24)c2ccccc21	5	1	24	-1	-1
COc1cc(C=NNC(=O)CN2CC(c3ccccc3)CC2=O)ccc1OC(=O)N(C)C (configuration not stated)	4	x	x	x	x
CC(C)[C@H]1C(=O)N2CCC[C@H]2[C@]2(O)O[C@](NC(=O)[C@@H]3C=C4c5cccc6[nH]cc(c56)C[C@H]4N(C)C3)(C(C)C)C(=O)N12	-317	-1	6	36*	-5
CC1CCCC=CC2CC(O)CC2C(O)C=CC(=O)O1 (configuration not stated)	-1	x	x	x	x
CCOC(=O)C1=C(N)Oc2cc(C)oc(=O)c2C12C(=O)N1c3c(cc(OC)cc32)C(C)=CC1(C)C (configuration not stated)	4	0	76*	7	0
O=C1NC(=O)N(Cc2ccco2)C(=O)/C1=C\c1cccn1CCOc1ccc(Cl)cc1	4	1	76*	6	2
CCOC(=O)C(O)(c1ccc(NC(=S)NC(=O)c2ccc(Cl)cc2Cl)c(C)c1)C(F)(F)F (configuration not stated)	4	3	70*	4	0
Cc1cccc(NP(=O)(Oc2ccccc2F)Oc2ccccc2F)c1	3	x	78*	3	x
O=c1c2ccccc2nc(/C=C/c2ccc(O)cc2)n1-c1cccc(O)c1	x	0	71*	2	0
COc1ccccc1/C=C1/C(=NO)C2CCN1CC2	4	x	x	x	x
CCN(CC)c1ccc(C=C2C(=O)N(C)C(=S)N(C)C2=O)o1	10	2	-5	2	3
CCOC(=O)c1cc(C(O)(C(=O)OC)C(F)(F)F)c(N=CN(C)C)o1 (configuration not stated)	10	x	x	x	x
Cc1cc(O)c2c(c1)C(=O)C13C(=C2O)C(=O)[C@H]2[C@@H](O)[C@@H]1[C@H]1[C@H](O)[C@@H]3C(=O)C3=C(O)c4c(O)cc(C)cc4C(=O)C312 (some centres not stated)	28*	4	x	6	-3
O=c1[nH]c(=S)n(CCC2=CCCCC2)c(O)c1C=NC1CCN(Cc2ccccc2)CC1	4	3	81*	-3	1
O=C(/C=C/c1ccccc1)c1c(O)n(CCc2ccccc2)c(=O)[nH]c1=O	-17	1	92*	11	2
COC(=O)C(O)(c1c[nH]c2ccccc12)C(F)(F)F (configuration not stated)	1	-4	1	-2	0
SMILES	UCH37 DUB inh	UPR CHOP act	CHOP inhibitor	Fh CTSL1 inh	XBP1 UPR activ
O=C1NC(=O)N(CCC2=CCCCC2)C(=O)/C1=C\c1cccs1	4	2	94*	-3	8
NCC#Cc1ccccc1	x	x	5	x	x
O=C(c1ccc2nc(-c3ccco3)c(-c3ccco3)nc2c1)N1CCC2(CC1)OCCO2	-25	1	-24	17*	-1
C[C@H]1O[C@H]1P(=O)(O)O	3	0	0	-2	-9
CC(C)CCn1c(=O)c(C(=O)Nc2ccccc2S(N)(=O)=O)c(O)c2ccccc21	x	17	92*	1	6
COC(=O)C1=C(c2cc3ccccc3o2)C[C@@H]2CC[C@H]1N2C(=O)NCCO	27*	1	x	-2	-3
CC(=O)O[C@@H]1C=C[C@](C)(O)C[C@@H](C)CC=C[C@H]2[C@H](O)[C@@](C)(O)[C@@H](C)[C@H]3[C@H](Cc4ccccc4)NC(=O)[C@@]312	5	x	x	x	x
CC(=O)c1ccc(N2CCN(C(=O)CN3C(=O)NC4(CCCCC4)C3=O)CC2)c(F)c1	8	2	x	x	-3
COc1cc(/C=C(/C)[N+](=O)[O-])ccc1OCc1ccccc1Cl	x	-11	106*	2	-7
CN(C)C=C1C(=O)N(C2CCCCC2)C(=O)N(C2CCCCC2)C1=O	2	3	77*	0	5
CCCCn1c(O)c(C(CC)=NC(C)c2ccccc2)c(=O)[nH]c1=O (configuration not stated)	3	-2	81*	-1	3
CCOC(=O)C(O)(c1ccc(NC(=S)NC(=O)c2ccc(Cl)cc2Cl)cc1)C(F)(F)F (configuration not stated)	3	1	53	7	0
CCCCn1c(=O)c(C(=O)Nc2ccccc2C)c(O)c2ccccc21	-10	1	x	-1	-2
Cc1ccc(NP(=O)(Oc2ccccc2F)Oc2ccccc2F)cc1C	-2	x	30	5	x
CCCCn1c(O)c(C(C)=NC(C)c2ccccc2)c(=O)[nH]c1=O (configuration not stated)	0	0	26	-1	5
Cc1ccc(S(=O)(=O)N[C@@H](CCCCN)C(=O)CCl)cc1	6	-2	9	85*	-7
CN(C)c1ccc(NC(=O)CN2C(=O)CN=C(c3ccccc3)c3cc(Cl)ccc32)cc1	6	-4	53	5	-4
CN1C(=O)C(=Cc2ccc(SC3CCCCC3)o2)C(=O)N(C)C1=O	3	-1	-5	0	-2
CCCC(=NO)c1c[nH]c2ccccc12	-5	x	x	x	x
CN(CC(=O)Nc1ccccc1-c1ccccc1)C1CCCCC1	0	-2	83*	5	-4
NC(=S)c1cn(C2OC(CO)C(O)C2O)c2ncnc(N)c12 (configuration not stated)	-4	x	105*	4	x
